Source: PubChem BioAssay
Most compounds without a hit are left out; they make up all but 4.4% or so of the library.
MPTP block: inhibitors of mitochondrial permeability transition pore | inhibition, % at 10 µM | AID 602449 | 360,000 tested, 1.4% active | isolated mouse mitochondria, Ca2+ swelling absorbance, 30 min;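 active = inhibition of 50% or more, scaled per plate between neutral and stimulator controls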;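 also: 0% = DMSO wells given calcium and 100% = 1 mM EGTA wells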
NR3A LBD binder: NR3A (human) ligand-binding domain modulation. NR3A LBD differential scanning fluorimetry, Tm shift; 0% = protein alone, 100% = glycine-bound protein. Tm shift relative to glycine control, % at 25 µM. 340,000 tested, 2.5% active;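 active = melting temperature shift of at least 10% of the positive control shift, at one fixed dose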
SENP1 FRET inh: SENP1 (human) catalytic domain inhibition | Q9P0U3 | recombinant SENP1 catalytic domain, CyPet-SUMO1-YPet FRET cleavage | inhibition, % at 10 µM | 360,000 tested, 0.21% active;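 active = inhibition at least 30% at 10 µM, raw YFP signal under a set limit, fluorescence ratio 0.5 to 1.5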;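 also: 0% = enzyme with DMSO and 100% = no enzyme wells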
Target sequence (Q9P0U3 419-644 limits assumed): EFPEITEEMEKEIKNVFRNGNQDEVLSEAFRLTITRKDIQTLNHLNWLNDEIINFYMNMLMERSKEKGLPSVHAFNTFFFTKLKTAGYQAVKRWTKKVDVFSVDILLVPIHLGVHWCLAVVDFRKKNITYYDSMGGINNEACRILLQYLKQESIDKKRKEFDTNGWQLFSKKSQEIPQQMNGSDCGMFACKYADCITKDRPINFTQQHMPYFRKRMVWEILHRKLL
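system = hSENP1 catalytic domain, recombinant | reagent = SFCypet-SUMO1-SFYpet substrate at 25 nM | doses = one dose per compound, 10 µM, 0.5% DMSO | incubation = enzyme reaction for 50 min at room temperature, dark | measured by = FRET, CFP and YFP emission | controls = no-enzyme low, enzyme-DMSO high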
EBI2 antag: EBI2 (human) antagonism; AID 651636; inhibition, % at 5 µM; P32249; 360,000 tested, 0.81% active; EBI2 beta-arrestin recruitment, luminescence, 7a,25-OHC stimulated; in the data active = inhibition above about 38%;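 also: enzyme fragment complementation signal reports receptor beta-arrestin coupling in cells; 0% = agonist plus DMSO wells and 100% = wells without agonist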
Target sequence (P32249 whole entry, looked up, the tested form may be a part): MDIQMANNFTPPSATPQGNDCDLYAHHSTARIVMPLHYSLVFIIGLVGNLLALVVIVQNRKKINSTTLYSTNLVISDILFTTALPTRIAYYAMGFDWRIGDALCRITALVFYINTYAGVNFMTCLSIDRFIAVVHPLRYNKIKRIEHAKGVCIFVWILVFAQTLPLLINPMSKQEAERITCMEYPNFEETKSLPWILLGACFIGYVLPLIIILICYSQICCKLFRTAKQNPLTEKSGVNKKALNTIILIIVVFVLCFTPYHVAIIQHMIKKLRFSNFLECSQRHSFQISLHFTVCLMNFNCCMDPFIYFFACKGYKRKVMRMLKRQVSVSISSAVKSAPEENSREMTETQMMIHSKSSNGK
Active calls of the source: *; · = not tested or not shown; ! = a repeat was not active.

SMILES	MPTP block	NR3A LBD binder	SENP1 FRET inh	EBI2 antag
Cn1c(=O)c2c(-c3ccccc3)n(-c3cccc(O)c3)cc2n(C)c1=O	0	·	-14	-14
COC(=O)[C@]12CCCCC=C1N(Cc1ccc3c(c1)OCO3)C(=O)[C@H](CC(=O)NCCC(C)C)C2	1	·	2	4
COc1cc2cc(C(=O)N/N=C/c3ccc(F)cc3)[nH]c2cc1OC	1	13*	1	8
COc1ccc(C(=O)Nc2ccc(C(=O)Nc3nccs3)cc2)cc1[N+](=O)[O-]	0	22*	7	-25
Cc1ccc(-c2[nH]nc(N)c2N=Nc2ccccc2C)cc1	12	44*	-2	15
CCn1c(SCc2nc3ccccc3c(=O)[nH]2)nnc1C(C)NC(=O)c1ccccc1F (stereo unspecified)	0	-1	-1	0
O=C(NCc1cccc(F)c1)c1ccc(N2C(=O)Cn3c(cc4sccc43)C2=O)cc1	-2	17*	-2	3
Cc1ccc2c(CN3CCN(c4ccccc4F)CC3)cc(=O)oc2c1	1	·	1	1
COc1ccc2nc(-c3ccccc3)[nH]c2c1	0	-6	1	0
CCCC(=O)Nc1ccccc1-c1nnn(CC(=O)Nc2ccc(OC)cc2)n1	15	-3	-2	5
CCOc1ccc(/C=C/C2=Cc3c(sc(NC(=O)CSc4n[nH]c(N)n4)c3C#N)C(C)(C)C2)cc1	-1	14*	-24	4
CC(=O)Nc1ccc(S(=O)(=O)NC2CC(=O)N(c3cccc(F)c3)C2)cc1 (stereo unspecified)	-1	3	2	-7
CCn1c(/N=C/c2ccccc2NS(=O)(=O)c2ccc(C)cc2)nc2ccccc21	3	13*	-21	-12
COc1c(OC(C)=O)c(=O)n2c3ccccc3c3ccnc1c32	0	0	69*	1
CCCCOC(=O)C1CN(c2ccccc2)N=C1C(=O)OCC (stereo unspecified)	1	15*	-35	-8
COc1ccc(/C=N/NC(=O)c2ccc(COCC(F)(F)C(F)F)cc2)cc1	1	12*	3	4
O=C(N/C(=C/c1cccc([N+](=O)[O-])c1)C(=O)N1CCCCCC1)c1cccs1	-1	15*	4	-6
CC1CCCN(C(=O)COc2ccc(-c3ccccc3)cc2)C1 (stereo unspecified)	1	2	3	9
Clc1ccc(Nc2nc(-c3ccncc3)cs2)cc1	-2	10*	-2	34
Cc1ccc2nc(SC(C)C(=O)NCc3ccc4c(c3)OCO4)[nH]c2c1 (stereo unspecified)	3	-5	1	-1
COC1OC(COC(=O)c2ccccc2)C(OC(=O)c2ccccc2)C1OC(=O)c1ccccc1 (stereo unspecified)	1	-1	3	14
Cc1c(Cl)sn(-c2ccc(Cl)cc2)c1=O	2	-3	0	70*
COc1ccc(NC(=S)N(CCC(C)C)C2CCN(C(C)C)CC2)cc1Cl	0	19*	-126	8
Cc1noc(/C=C/N(C)C)c1S(=O)(=O)N1CCCC(C(=O)NCc2ccccc2Cl)C1 (stereo unspecified)	-1	-2	-1	7
Cn1cccc1-c1cc(C(=O)N/N=C/c2ccc([N+](=O)[O-])cc2)[nH]n1	0	28*	1	-3
SMILES	MPTP block	NR3A LBD binder	SENP1 FRET inh	EBI2 antag
O=C(N/N=C/c1cccc([N+](=O)[O-])c1)c1cc(-c2ccc3c4c(cccc24)CC3)n[nH]1	3	18*	2	-3
COc1ccc(CCNC(=O)c2ccc(OCc3c(C)noc3C)c(OC)c2)cc1	0	0	1	-5
CCCCCCCCOC(=O)C(NC(=O)CCC(=O)Nc1ccc(S(N)(=O)=O)cc1)C(O)c1ccccc1 (stereo unspecified)	-3	-2	-1	13
O=C(NCc1ccc(Cl)cc1)c1ccc(-c2ccccc2C(F)(F)F)o1	3	438*	-1	-17
CN(C)CCC(c1ccc(Cl)cc1)c1ccccn1 (stereo unspecified)	0	16*!	-1	5
O=C(Nc1ccc(N2C(=O)C3CCCCC3C2=O)cc1Cl)c1cccs1 (stereo unspecified)	0	18*	0	1
Cc1nc2ccc(NC(=O)c3ccc(Cl)s3)cc2s1	0	27*	-2	7
CCN(C[C@H]1N[C@@](Cc2ccccc2)(C(=O)OC)[C@H]2C(=O)N(C)C(=O)[C@@H]12)C(=O)c1ccc(C)cc1	2	0	0	3
Cc1ccc(N2CC(NS(=O)(=O)c3cccs3)CC2=O)cc1 (stereo unspecified)	-1	0	0	-14
O=C(CSc1nc2ccccc2[nH]1)Nc1nc(-c2ccc(Br)cc2)cs1	24	35*	2	5
COc1ccc(-c2c(C#Cc3ccsc3)c3cc(-c4ccc5[nH]ccc5c4)ccc3n2C)cc1	0	11*	-4	-4
CCC(Oc1ccccc1)C(=O)Nc1ccccc1C(=O)N1CCN(C)CC1 (stereo unspecified)	-1	11*	1	-1
COc1ccc(NC(=O)Nc2cnccn2)cc1	1	-8	2	-8
CC(C)(C)n1c(O)c2n(c1=O)Cc1ccccc1N=C2c1ccccc1	2	·	2	-1
COc1ccc([C@H]2C[C@@H](O)[C@H](n3cc(C4CC4)nn3)CN2CC2CCCCC2)cc1	2	·	-3	8
O=C(Nc1cccc(NC(=O)c2nccc3ccccc23)c1)c1ccco1	0	19*	3	-1
O=C(CN(Cc1ccccc1)S(=O)(=O)c1ccc(F)cc1)NCc1ccccn1	-1	1	0	4
COc1cccc(-c2cc(C(=O)Nc3cccc(O)c3)no2)c1	0	24*	0	4
O=C(CCSc1ccc(Cl)cc1)NC1CCCCC1	-2	10	0	29
O=C1OCCN1C(=O)[C@H]1[C@H](c2ccc(Cl)cc2)C(c2ccccc2)=NN1c1ccc(Br)cc1	2	15*	-107	5
O=C(NCC(O)c1ccc([N+](=O)[O-])cc1)C1=COCCO1 (stereo unspecified)	0	0	0	-2
COc1ccc(NC(=S)N2CCN(C(=O)c3ccccc3)CC2)cc1	1	1	-1	9
C=CCn1c(=NC(=O)c2ccc(S(=O)(=O)N3CCc4ccccc4C3)cc2)sc2cc(S(N)(=O)=O)ccc21	-4	19*	0	8
CC(OC(=O)c1ccc([N+](=O)[O-])o1)C(=O)Nc1nc(-c2ccc(F)c(F)c2)cs1 (stereo unspecified)	-1	15*	1	-26
CC1=NN(S(=O)(=O)c2ccc(Cl)cc2Cl)C(=O)c2ccccc2O1	2	0	1	-8
SMILES	MPTP block	NR3A LBD binder	SENP1 FRET inh	EBI2 antag
CCOC(=O)c1c(C)oc2ccc(NS(=O)(=O)c3cccs3)cc12	1	-23	0	18
O=C(COC(=O)C1(c2ccc(F)cc2)CCCC1)NCc1ccc2c(c1)OCO2	26	16*	2	-4
O=C(CN1CCN(c2ncc(C(F)(F)F)cc2Cl)CC1)NCCNc1ncc(C(F)(F)F)cc1Cl	4	4	0	5
C[C@H](CO)N1C[C@H](C)[C@@H](CN(C)C(=O)Nc2ccccc2)Oc2c(NC(=O)Nc3ccc(C(F)(F)F)cc3)cccc2C1=O	-2	28*	3	21
O=S1(=O)C[C@@H](N2CCN(CC3CC3)CC2)[C@H](COCc2ccccc2)N1	0	·	-1	-3
Cc1ccc(-c2nnn3c2nc(NC(C)C)c2ccccc23)cc1	2	23*	-72	0
CCc1ccc(C(O)c2ncc(-c3ccccc3C)[nH]2)cc1 (stereo unspecified)	2	·	1	-10
COC(=O)[C@]1(C)N[C@H](CN(C)C(=O)Nc2ccc(F)cc2)[C@@H]2C(=O)N(C)C(=O)[C@@H]21	-1	1	0	-4
C=C1CC(COc2cc(=O)oc3ccccc23)(c2ccccc2)OC1=O (stereo unspecified)	-3	1	3	52*
